Experimental findings from ChEMBL document CHEMBL2169786, “5-Arylidenethioxothiazolidinones as inhibitors of tyrosyl-DNA phosphodiesterase I” (J Med Chem, 2012) are described below.

The source made the active and inactive calls. The rule behind the calls is not given here.

In experiment [1] the target is T1, Tyrosyl-DNA phosphodiesterase 1 (Homo sapiens, UniProt Q9NUW8). Nature of the experiment: Inhibition of human recombinant Tdp1 assessed as conversion of 14-mer 5'-32P-labeled 3'-phosphotyrosyl DNA substrate N14Y to 14-mer 5'-32P-labeled 3'-phosphate DNA product N14P after 15 mins by PAGE analysis.
Experiment [2] addresses T1, Tyrosyl-DNA phosphodiesterase 1. The experiment in a line: Inhibition of human recombinant Tdp1 expressed in Tdp1 knockout chicken DT40 cells using 5'-32P-labeled 5'-GATCTAAAAGACTT-pY-3' as substrate after 15 mins by PAGE analysis.
For experiment [3] the target is unchanged. Nature of the experiment: Ratio of IC50 for human recombinant Tdp1 in presence of bovine serum albumin to IC50 for human recombinant Tdp1 in absence of bovine serum albumin.
Experiment [4] has the same target. Nature of the experiment: Inhibition of human recombinant Tdp1 assessed as conversion of 14-mer 5'-32P-labeled 3'-phosphotyrosyl DNA substrate N14Y to 14-mer 5'-32P-labeled 3'-phosphate DNA product N14P after 15 mins by PAGE analysis in presence of bovine serum albumin.
The species entered for the next experiment is Homo sapiens. Nature of the experiment: Selectivity ratio of IC50 for recombinant Tdp2 to IC50 for human recombinant Tdp1.
The test system of experiment [5] is N14Y tyrosyl-oligonucleotide (DNA, no organism). Nature of the experiment: Binding affinity to biotin- GATCTAAAAGACTT-Tyr immobilized CM5 sensor chip by surface plasmon resonance analysis. In general terms: SPR reads the build-up and loss of mass on a sensor chip optically.
The target in experiment [6] is T1, Tyrosyl-DNA phosphodiesterase 1. The experiment in a line: Binding affinity to human recombinant Tdp1 in amine coupled to CM5 sensor chip by surface plasmon resonance analysis. Summed up: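 SPR: Tdp1 amine-coupled to CM5 chip (~6000 RU), active site protected during coupling by prebinding 2 μM 3′-phosphate 14-mer oligo to 1 μM Tdp1 in 10 mM sodium acetate pH 4.5, 20 min. Compound series 0.39–50 μM in Tris/KCl/EDTA/DTT/BSA running buffer with 5% DMSO, pH 7.5, injected at 30 μL/min, 25 °C. Buffer-cycle referencing; DMSO calibration.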

Experiment [7] addresses T2, Tyrosyl-DNA phosphodiesterase 2 (Homo sapiens, UniProt O95551).
T2 sequence (O95551 whole entry): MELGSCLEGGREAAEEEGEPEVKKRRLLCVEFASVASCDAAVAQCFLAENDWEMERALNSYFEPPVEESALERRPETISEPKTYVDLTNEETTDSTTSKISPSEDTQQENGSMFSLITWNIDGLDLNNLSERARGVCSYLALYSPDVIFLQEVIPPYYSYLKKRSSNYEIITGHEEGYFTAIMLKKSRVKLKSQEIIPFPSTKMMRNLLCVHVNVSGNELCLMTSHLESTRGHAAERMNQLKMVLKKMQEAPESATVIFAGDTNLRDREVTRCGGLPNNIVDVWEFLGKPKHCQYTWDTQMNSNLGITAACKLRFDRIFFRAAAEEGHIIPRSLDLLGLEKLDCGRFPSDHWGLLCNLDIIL
The experiment in a line: Inhibition of recombinant Tdp2.

T1 sequence (Q9NUW8 whole entry): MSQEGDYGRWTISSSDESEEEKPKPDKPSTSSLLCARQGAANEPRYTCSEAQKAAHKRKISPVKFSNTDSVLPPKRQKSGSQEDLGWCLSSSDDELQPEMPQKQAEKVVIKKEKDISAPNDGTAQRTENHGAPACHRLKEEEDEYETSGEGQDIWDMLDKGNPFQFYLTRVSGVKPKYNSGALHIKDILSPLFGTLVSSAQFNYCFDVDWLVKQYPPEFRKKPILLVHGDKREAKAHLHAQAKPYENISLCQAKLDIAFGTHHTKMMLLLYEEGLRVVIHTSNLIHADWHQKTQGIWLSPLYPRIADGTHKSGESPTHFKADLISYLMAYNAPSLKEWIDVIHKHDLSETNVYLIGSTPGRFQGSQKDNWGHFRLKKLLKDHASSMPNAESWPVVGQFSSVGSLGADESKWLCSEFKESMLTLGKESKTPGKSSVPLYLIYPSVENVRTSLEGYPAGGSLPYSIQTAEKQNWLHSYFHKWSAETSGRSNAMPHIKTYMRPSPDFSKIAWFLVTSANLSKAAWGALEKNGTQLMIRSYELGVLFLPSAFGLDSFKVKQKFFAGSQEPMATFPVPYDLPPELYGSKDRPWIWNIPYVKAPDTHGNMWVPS

As to `N#C/C(=C\c1ccc(Br)cc1)C(N)=S`, the IC50 in experiment [1] is over 333 µM.
In the case of `O=C1NC(=S)/C(=C/c2cc(O)ccc2O)S1`, the IC50 was determined as 76 µM in experiment [2] and 7.1 µM in experiment [1].
With `O=C1NC(=S)/C(=C/c2ccccc2O)S1`, the IC50 in experiment [1] was found to be 34 µM.
The same measure, in the same setting: then `N#C/C(=C\c1ccc(O)c(O)c1)C(=O)NCc1ccccc1`, with over 333 µM.
Take `N#C/C(=C\c1ccc2[nH]ccc2c1)C(N)=S`: the IC50 in experiment [1] was over 333 µM.
The same measure, in the same setting: for `O=C1NC(=S)/C(=C/c2ccc(O)cc2)S1` the value was 39 µM.
`O=C1NC(=S)/C(=C/c2ccc(P(=O)(O)O)cc2)S1`: the 50% inhibitory concentration (IC50) stood at 69 µM in experiment [2] and 2.2 µM in experiment [1].
On to `O=C1NC(=O)/C(=C/c2ccc(F)cc2)S1`, for which the IC50 in experiment [1] is over 333 µM.
Still for that read-out and setting: for `N#C/C(=C\c1ccc(O)c(O)c1)C(=O)O` the value was over 333 µM; for `Cn1cc(/C=C2\SC(=O)NC2=S)c2ccccc21`, 40 µM; for `O=C1NC(=O)/C(=C/c2ccc(C(=O)O)cc2)S1`, over 111 µM.
On the same count and under the same terms, then `O=C1NC(=S)/C(=C/c2ccc([N+](=O)[O-])cc2)S1`, with 19 µM; and `N#C/C(=C\c1ccc(O)c(O)c1)C(=S)NCc1ccccc1`, with 18 µM; and `O=C1/C(=C/c2ccc(F)cc2)NC(=S)N1c1ccccc1`, with over 333 µM.
In the case of `O=C1NC(=O)/C(=C/c2ccc3[nH]ccc3c2)S1`, the IC50 in experiment [1] was over 111 µM.
Take `COC(=O)c1ccc(/C=C2\SC(=O)NC2=S)cc1`: the figures for the IC50 in experiment [2] and in experiment [1] were 38 µM and 6.7 µM, respectively.
Consider `O=C1NC(=S)/C(=C/c2ccc(-c3nnn[nH]3)cc2)S1`, for which, in experiment [1], the IC50 was 32 µM.
Regarding `N#C/C(=C\c1ccc([N+](=O)[O-])cc1)C(N)=S`, the IC50 in experiment [1] is over 333 µM.
For the molecule `O=C(O)c1ccc(/C=C2\NC(=S)N(c3ccccc3)C2=O)cc1`, the IC50 in experiment [1] is over 333 µM.
For the molecule `O=C1NC(=S)/C(=C/c2ccncc2)S1`, the IC50 in experiment [1] came to 75 µM.
For `COC(=O)c1cccc(/C=C2\SC(=O)NC2=S)c1`, the IC50 in experiment [1] was 51 µM.
On the same count and under the same terms, for `O=C1NC(=S)/C(=C/c2cccnc2)S1` the value was 44 µM.
Take `O=C1NC(=S)/C(=C/c2ccc(O)cc2O)S1`: the IC50 in experiment [2] stood at 76 µM; in experiment [1], 4.1 µM.
For `O=C1NC(=S)/C(=C/c2ccc(Br)cc2)S1`, the IC50 in experiment [1] amounted to 30 µM.
For the molecule `O=C1NC(=S)/C(=C/c2ccc(O)c(O)c2)S1`, the IC50 was found to be 41 µM in experiment [2] and 2.6 µM in experiment [1].
For the molecule `N#CC(C#N)=Cc1cc(O)c(O)c(O)c1` [TYRPHOSTIN 25], the IC50 in experiment [1] is over 333 µM.
As for `O=C1NC(=S)N(Cc2ccccc2)/C1=C\c1ccc(C(=O)O)cc1`, the IC50 in experiment [1] is over 333 µM.
Consider `O=C1NC(=S)/C(=C/c2cccc(O)c2O)S1`, for which the values for the IC50 in experiment [2] and in experiment [1] were 220 µM and 5.8 µM, respectively.
In the case of `O=C1NC(=S)/C(=C/c2ccc(O)c(O)c2O)S1`, the IC50 in experiment [2] amounted to 35 µM; in experiment [1] it was 0.87 µM; in experiment [4] it was 2.8 µM; in experiment [7], 17 µM. The Ratio IC50 in experiment [3] was found to be 3; in the experiment filed under Homo sapiens it was 20. Besides, the outcome in experiment [5] was inactive. Moreover, the Activity result in experiment [6] is “Dose-dependent effect”.
As to `O=C1NC(=S)/C(=C/c2ccc(C(=O)O)cc2)S1` [listing 1 of 2 here], the 50% inhibitory concentration (IC50) in experiment [2] was determined as 11 µM; in experiment [1], 16 µM.
Take `N#C/C(=C\c1ccc(C(=O)O)cc1)C(N)=S`: the IC50 in experiment [1] came out at 12 µM.
Consider `O=C1NC(=S)/C(=C/c2ccccc2S(=O)(=O)O)S1`, for which the IC50 in experiment [1] turned out to be 20 µM.
The same measure, in the same setting: then `O=C1NC(=S)/C(=C/c2ccc(-c3ccccc3)s2)S1`, with 46 µM.
`O=C1NC(=S)/C(=C/c2ccccc2C(=O)O)S1` [listing 1 of 2 here]: the IC50 came to 280 µM in experiment [2] and 8.5 µM in experiment [1].
In the case of `COc1cc(/C=C2\SC(=O)NC2=S)ccc1O`, in experiment [1], the IC50 was found to be 11 µM.
The same measure, in the same setting: for `O=C1NC(=S)/C(=C/c2ccccc2-c2nnn[nH]2)S1` the value was 111 µM; for `O=C1NC(=S)/C(=C/c2ccc(F)cc2)S1`, 27 µM.
As to `O=C1NC(=S)/C(=C/c2csc3ccccc23)S1`, the IC50 in experiment [1] was 34 µM.
Regarding `N#C/C(=C\c1ccc2ccccc2c1)C(N)=S`, the 50% inhibitory concentration (IC50) in experiment [1] is over 333 µM.
As to `N#Cc1ccc(/C=C2\SC(=O)NC2=S)cc1`, the IC50 in experiment [1] is 28 µM.
With `O=C1NC(=S)/C(=C/c2cccc(O)c2)S1`, the IC50 in experiment [1] came out at 26 µM.
As for `COc1cc(/C=C2\SC(=O)NC2=S)cc(OC)c1O`, in experiment [1], the IC50 came to 48 µM.
The same measure, in the same setting: then `O=C1NC(=S)/C(=C/c2ccc3[nH]ccc3c2)S1`, with 12 µM.
For the molecule `O=C1NC(=S)/C(=C/c2ccccc2C(=O)O)S1` [listing 2 of 2 here], the IC50 is 138 µM in experiment [2] and 15 µM in experiment [1].
Consider `N#C/C(=C\c1ccc(F)cc1)C(N)=S`, for which, in experiment [1], the IC50 is over 333 µM.
Regarding `CCOP(=O)(OCC)c1ccc(/C=C2\SC(=O)NC2=S)cc1`, in experiment [1], the IC50 came out at 29 µM.
`O=C1NC(=S)/C(=C/c2ccc(C(=O)O)cc2)S1` [listing 2 of 2 here]: the IC50 in experiment [2] came to 6.9 µM; in experiment [1], 7.8 µM.
As to `O=C1/C(=C/c2ccc(O)c(O)c2)NC(=S)N1c1ccccc1`, in experiment [1], the IC50 was 74 µM.
Turning to `O=C1NC(=S)N(Cc2ccccc2)/C1=C\c1ccc(O)c(O)c1`, the IC50 in experiment [1] was found to be 13 µM.
Same read-out and setting: then `N#C/C(=C\c1ccc(O)c(O)c1)C(N)=O`, with over 333 µM; and `O=C1NC(=S)/C(=C/c2cccc(C(=O)O)c2)S1`, with 15 µM; and `CC(=O)Nc1ccc(/C=C(\C#N)C(N)=S)cc1`, with over 333 µM.

For orientation: IC50 means the concentration needed to halve the response being measured.
